Experimental data from ChEMBL document CHEMBL1124947, “Cationic antiprotozoal drugs. Trypanocidal activity of 2-(4'-formylphenyl)imidazo[1,2-a]pyridinium guanylhydrazones and related derivatives of quaternary heteroaromatic compounds” (J Med Chem, 1990).

Experiments:
Format in all cases: functional
Mus musculus [1] = test: Trypanocidal Activity at I.C.E. value 0.84 when administered subcutaneously.
How it was run: (§1)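 Mice, in groups of five per dose, were given a standard inoculum of blood-stage T. rhodesiense that is lethal to all untreated controls, then dosed subcutaneously. Usually 11 dose levels were used (2^n × 0.42 mg/kg).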

Mus musculus [2] = test: Trypanocidal Activity at I.C.E. value 0.40 when administered perorally.
Mus musculus [3] = test: Trypanocidal Activity at I.C.E. value 0.31 when administered perorally.
Mus musculus [4] = test: Trypanocidal Activity at I.C.E. value 0.94 when administered subcutaneously.; how it was run: as §1
Mus musculus [5] = test: Trypanocidal Activity at I.C.E. value 0.12 when administered perorally.
Mus musculus [6] = test: Trypanocidal Activity at I.C.E. value 0.21 when administered subcutaneously.
Mus musculus [7] = test: Trypanocidal Activity at I.C.E. value 0.17 when administered perorally.
Mus musculus [8] = test: Trypanocidal Activity at I.C.E. value 0.19 when administered subcutaneously.
Mus musculus [9] = test: Trypanocidal Activity at I.C.E. value 0.20 when administered subcutaneously.
Mus musculus [10] = test: Trypanocidal Activity at I.C.E. value 0.50 when administered subcutaneously.
How it was run: (§2)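 Blood-stage T. rhodesiense infection came from a standard inoculum lethal to all untreated mice. Drug was given by subcutaneous injection to groups of five mice. Survival beyond 30 days counted as cure. […] Sub-curative doses scored 0, and data were normalized at each dose.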

Mus musculus [11] = test: Trypanocidal Activity at I.C.E. value 0.20 when administered perorally.
Mus musculus [12] = test: Trypanocidal Activity at I.C.E. value 0.30 when administered subcutaneously.; how it was run: as §2
Mus musculus [13] = test: Trypanocidal Activity at I.C.E. value 0.86 when administered subcutaneously.; how it was run: as §1
Mus musculus [14] = test: Trypanocidal Activity at I.C.E. value 0.52 when administered perorally.
Mus musculus [15] = test: Trypanocidal Activity at I.C.E. value 0.06 when administered perorally.
[16] = test system: Trypanosoma brucei rhodesiense; test: In Vitro measurement of inhibition of leucine uptake in cell culture of Trypanosoma rhodesiense; details: read-out: ID50 (the source's name)
How it was run: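 Trypanosomes harvested from infected rats, cultured 3 h with several concentrations of drug, usually 0.1–100 µg/mL. Radiolabeled L-leucine uptake measured. ID50 is the concentration in µg/mL giving 50% inhibition of incorporation.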

[17] = test system: Trypanosoma brucei rhodesiense; test: In Vitro measurement of inhibition of thymidine uptake in cell culture of Trypanosoma rhodesiense; details: read-out: ID50 (the source's name)
How it was run: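 Parasites harvested from infected rats and incubated 3 h across a drug concentration series, usually 0.1–100 µg/mL. Incorporation of radiolabeled thymidine measured. ID50 is the concentration (µg/mL) producing 50% inhibition.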

Mus musculus [18] = test: Trypanocidal Activity at I.C.E. value 0.22 when administered subcutaneously.
Mus musculus [19] = test: Trypanocidal Activity at I.C.E. value 0.55 when administered subcutaneously.; how it was run: as §1
Mus musculus [20] = test: Trypanocidal Activity at I.C.E. value 0.76 when administered subcutaneously.; how it was run: as §1
Mus musculus [21] = test: Trypanocidal Activity at I.C.E. value 0.62 when administered subcutaneously.; how it was run: as §1
Mus musculus [22] = test: Trypanocidal Activity at I.C.E. value 0.28 when administered perorally.
Mus musculus [23] = test: Trypanocidal Activity at I.C.E. value 0.83 when administered subcutaneously.; how it was run: as §1
Mus musculus [24] = test: Trypanocidal Activity at I.C.E. value 0.46 when administered subcutaneously.; how it was run: as §2
Mus musculus [25] = test: Trypanocidal Activity at I.C.E. value 0.49 when administered perorally.
Mus musculus [26] = test: Trypanocidal Activity at I.C.E. value 0.34 when administered subcutaneously.; how it was run: as §2
Mus musculus [27] = test: Trypanocidal Activity at I.C.E. value 0.66 when administered subcutaneously.; how it was run: as §1
Mus musculus [28] = test: Trypanocidal Activity at I.C.E. value 0.49 when administered subcutaneously.; how it was run: as §2
Mus musculus [29] = test: Trypanocidal Activity at I.C.E. value 0.23 when administered subcutaneously.; how it was run: as §2
Mus musculus [30] = test: Trypanocidal Activity at I.C.E. value >0.15 when administered subcutaneously.; how it was run: as §1
Mus musculus [31] = test: Trypanocidal Activity was determined after subcutaneous administration; how it was run: as §1

For `Br.CCCCSc1ccc2n(c1)cc(-c1ccc(/C=N/NC(=N)NO)cc1)[n+]2C.[Br-]`, which CD50 (Mus musculus [1]) is on record?
Its CD50 is 0.8 mg/kg.

What about the CD50 (Mus musculus [2]) of the same compound?
Its CD50 is 26 mg/kg.

`Br.CCCSc1ccc2n(c1)cc(-c1ccc(/C=N/NC(=N)N3CCCC3)cc1)[n+]2C.[Br-]` was tested. Which CD50 (Mus musculus [3]) did it give?
Its CD50 is 53 mg/kg.

What about the CD50 (Mus musculus [4]) of the same compound?
The CD50 was 0.1 mg/kg.

With `Br.C[n+]1ccc(COc2ccc(/C=N/NC3=NCCN3)cc2)cc1.[Br-]` as the compound, how does the CD50 (Mus musculus [5]) read?
Its CD50 is 424 mg/kg.

What about the CD50 (Mus musculus [6]) of the same compound?
The CD50 was 13 mg/kg.

For `Br.C[n+]1ccccc1COc1ccc(/C=N/NC(=N)N2CCCC2)cc1.[Br-]`, which CD50 (Mus musculus [7]) is on record?
Its CD50 is 106 mg/kg.

What about the CD50 (Mus musculus [8]) of the same compound?
The CD50 was 0.1 mg/kg.

How did the CD50 (Mus musculus [9]) turn out when `C=CC[n+]1c(-c2ccc(NC(C)=O)cc2)cn2ccccc21.[Br-]` was run?
Its CD50 is 26 mg/kg.

For `Br.CCCCNC(=N)N/N=C/c1ccc(-c2cn3ccccc3[n+]2C)cc1.[Br-]`, which CD50 (Mus musculus [10]) is on record?
Its CD50 is 0.8 mg/kg.

What does the source list for `C[n+]1c(-c2ccc(/C=N/NC(=N)N3CCSC3)cc2)cn2ccccc21.Cc1ccc(S(=O)(=O)O)cc1.Cc1ccc(S(=O)(=O)[O-])cc1`?
CD50 (Mus musculus [11]): 212 mg/kg; CD50 (Mus musculus [12]): 13 mg/kg

What does the source list for `Br.Cc1cccc2n1cc(/C=C/c1ccc(/C=N/NC3=NCCN3)cc1)[n+]2C.[Br-]`?
CD50 (Mus musculus [13]): 0.4 mg/kg; CD50 (Mus musculus [14]): 26 mg/kg

How did the CD50 (Mus musculus [15]) turn out when `Br.Cn1c[n+](Cc2ccc(/C=N/NC(=N)N)cc2)c2ccccc21.[Br-]` was run?
The CD50 was 424 mg/kg.

And the CD50 (Mus musculus [8])?
Its CD50 is 6.6 mg/kg.

Which results are given for `Br.C[n+]1c(-c2ccc(/C=N/NC(=N)NN3CCOCC3)cc2)cn2ccccc21.[Br-]`?
IC50 [16]: 9.7 µg/mL; IC50 [17]: 6.7 µg/mL; CD50 (Mus musculus [18]): 0.8 mg/kg

With `Br.CSC(=N)N/N=C/c1ccc(-c2cn3ccccc3[n+]2C)cc1.[Br-]` as the compound, how does the CD50 (Mus musculus [19]) read?
Its CD50 is 6.6 mg/kg.

What about the IC50 [16] of the same compound?
Its IC50 is 5.8 µg/mL.

What about the IC50 [17] of the same compound?
The IC50 was 3.8 µg/mL.

`Br.Cc1ccc2n(c1)cc(-c1ccc(/C=N/NC3=NCCCN3)cc1)[n+]2C.[Br-]` was tested. Which CD50 (Mus musculus [20]) did it give?
The CD50 was 0.2 mg/kg.

With `Cc1ccc(S(=O)(=O)[O-])cc1.Cc1cccc2n1cc(/C=C/c1ccc(/C=N/NC(=O)c3ccc(N)cc3)cc1)[n+]2C` as the compound, how does the CD50 (Mus musculus [21]) read?
Its CD50 is 6.6 mg/kg.

Which results are given for `C[n+]1cccc(COc2ccc(/C=N/NC(=N)NO)cc2)c1.Cc1ccc(S(=O)(=O)O)cc1.Cc1ccc(S(=O)(=O)[O-])cc1`?
IC50 [16]: 10.3 µg/mL; IC50 [17]: 3.8 µg/mL; CD50 (Mus musculus [18]): 1.6 mg/kg

With `CCCCSc1ccc2n(c1)cc(-c1ccc(/C=N/NC(=N)N)cc1)[n+]2C.Cc1ccc(S(=O)(=O)O)cc1.Cc1ccc(S(=O)(=O)[O-])cc1` as the compound, how does the CD50 (Mus musculus [22]) read?
The CD50 was 106 mg/kg.

And the CD50 (Mus musculus [23])?
The CD50 was 0.4 mg/kg.

Which CD50 (Mus musculus [24]) does the source give for `Br.Cc1ccc2n(c1)cc(COc1ccc(/C=N/NC(=N)N3CCCC3)cc1)[n+]2C.[Br-]` here?
Its CD50 is 0.8 mg/kg.

What about the CD50 (Mus musculus [25]) of the same compound?
Its CD50 is 13 mg/kg.

`Br.C[n+]1c(-c2ccc(/C=C/C=N/NC(=N)N3CCCC3)cc2)cn2ccccc21.[Br-]` was tested. Which CD50 (Mus musculus [3]) did it give?
Its CD50 is 53 mg/kg.

What about the CD50 (Mus musculus [26]) of the same compound?
Its CD50 is 0.8 mg/kg.

How did the CD50 (Mus musculus [27]) turn out when `Br.CC/N=C(\NCC)N/N=C/c1ccc(-c2cn3cc(C)ccc3[n+]2C)cc1.[Br-]` was run?
Its CD50 is 1.6 mg/kg.

How did the CD50 (Mus musculus [28]) turn out when `Br.Cc1ccc2n(c1)cc(-c1ccc(/C=N/NC(=N)N3CCCC3)cc1)[n+]2C.[Br-]` was run?
Its CD50 is 0.1 mg/kg.

With `Br.Cn1c[n+](Cc2ccc(/C=N/NC(=N)N3CCCC3)cc2)c2ccccc21.[Br-]` as the compound, how does the CD50 (Mus musculus [5]) read?
The CD50 was 424 mg/kg.

And the IC50 [16]?
The IC50 was 0.7 µg/mL.

And the IC50 [17]?
The IC50 was 0.6 µg/mL.

And the CD50 (Mus musculus [29])?
Its CD50 is 6.6 mg/kg.

Which CD50 (Mus musculus [10]) does the source give for `C[n+]1c(-c2ccc(/C=N/Nc3nc[nH]n3)cc2)cn2ccsc21.[Br-]` here?
The CD50 was 13 mg/kg.

How did the CD50 (Mus musculus [30]) turn out when `C[n+]1c(-c2ccc(/C=N/NC(=N)N[N+](=O)[O-])cc2)cn2ccccc21.[Br-]` was run?
Its CD50 is <26 mg/kg.

`Cc1ccc2n(c1)cc(-c1ccc(/C=N/NC(=N)N[N+](=O)[O-])cc1)[n+]2C.[Br-]` was tested. Which CD50 (Mus musculus [31]) did it give?
Its CD50 is <26 mg/kg.
